From ChEMBL document CHEMBL1125497, “Synthesis and anticonvulsant activity of enaminones” (J Med Chem, 1992)

What was measured:
[1] = Dose producing neurotoxic effects in 50% of the CF1 mice after intraperitoneal administration.; assay type: ADME; conditions: CF1, mouse, in vivo, ip
Method in brief: (§1)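 Phase II quantification in CF1 male mice (ca. 24–34 g), dosing ip or po in 0.5% methylcellulose suspension. ED50 is protection from tonic hind limb extension in MES. TD50 is rotorod neurotoxicity. Both were read at time of peak effect and derived by Litchfield–Wilcoxon with 95% confidence limits.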

[2] = Antiepileptic activity in male CF1 mice 30 min after administration measured in neurological toxicity (Tox) test at a dose of 300 mg/kg (no. of animals treated /protected); activity value is 1/4; assay type: functional, Mus musculus
[3] = Time of peak neurotoxic effect in CF1 mice; assay type: ADME; conditions: mouse, in vivo
Method in brief: (§2)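 Male CF1 mice (ca. 24–34 g), compound ip in 0.5% methylcellulose suspension; neurological deficit assessed by rotorod test, time (h) of peak neurotoxic effect recorded for TD50 determination.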

[4] = Antiepileptic activity in male CF1 mice 30 min after administration measured in subcutaneous pentylenetetrazole (scMet) test at a dose of 300 mg/kg (no. of animals treated /protected); activity value is 0/1; assay type: functional, Mus musculus
[5] = Anticonvulsant activity administered intraperitoneally in CF1 mice is the ability to protect the mice from MES(maximal electroshock seizure).; assay type: functional; conditions: Mus musculus, ip
[6] = Protective index was measured as TD50/ED50; assay type: ADME; conditions: read-out: PI
[7] = Time of peak anticonvulsant effect in CF1 mice; assay type: functional, Mus musculus
Method in brief: (§3)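 Male CF1 mice (ca. 24–34 g), compound in 0.5% methylcellulose suspension given ip or po; time (h) at which MES protection (against tonic hind limb extension) peaked was recorded and used for ED50 determination.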

[8] = Antiepileptic activity in male CF1 mice 4 hr after administration measured in subcutaneous pentylenetetrazole (scMet) test at a dose of 300 mg/kg (no. of animals treated /protected); activity value is 0/1; assay type: functional, Mus musculus
[9] = Antiepileptic activity in male CF1 mice 4 hr after administration measured in neurological toxicity (Tox) test at a dose of 300 mg/kg (no. of animals treated /protected); activity value is 0/2; assay type: functional, Mus musculus
[10] = Antiepileptic activity in male CF1 mice 4 hr after administration measured in maximum electroshock seizure(MES) test at a dose of 300 mg/kg (no. of animals treated /protected); activity value is 0/1; assay type: functional, Mus musculus
[11] = Antiepileptic activity in male CF1 mice 30 min after administration measured in maximum electroshock seizure(MES) test at a dose of 300 mg/kg (no. of animals treated /protected); activity value is 1/1; assay type: functional, Mus musculus
[12] = Dose at which anticonvulsant activity was observed in mice; assay type: functional, Mus musculus
[13] = Antiepileptic activity in male CF1 mice 30 min after administration measured in maximum electroshock seizure(MES) test at a dose of 300 mg/kg (no. of animals treated /protected); activity value is 0/1; assay type: functional, Mus musculus
[14] = Antiepileptic activity in male CF1 mice 4 hr after administration measured in maximum electroshock seizure(MES) test at a dose of 300 mg/kg (no. of animals treated /protected); activity value is 1/1; assay type: functional, Mus musculus
[15] = Antiepileptic activity in male CF1 mice 30 min after administration measured in neurological toxicity (Tox) test at a dose of 300 mg/kg (no. of animals treated /protected); activity value is 0/4; assay type: functional, Mus musculus
[16] = Protective index was measured as TD50/MES ED50 in mice on ip administration; assay type: ADME, organism-based; conditions: mouse, in vivo, read-out: PI
Method in brief: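 Male CF1 mice (ca. 24–34 g), compound given ip as 0.5% methylcellulose suspension. MES ED50 = dose protecting 50% from tonic hind limb extension; TD50 = median neurotoxic dose by rotorod; both at time of peak effect, with confidence limits by Litchfield and Wilcoxon. PI = TD50/MES ED50.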

[17] = Antiepileptic activity in male CF1 mice 30 min after administration measured in maximum electroshock seizure(MES) test at a dose of 100 mg/kg (no. of animals treated /protected); activity value is 1/3; assay type: functional, Mus musculus
[18] = Dose protecting 50% of the mice from tonic hind limb extension at the time of […] after ip administration.; assay type: functional; conditions: Mus musculus, Hindlimb; method in brief: as §1
[19] = Dose elevating electroshock induced seizure by 20% in CF1 mice after ip administration.; assay type: functional, Mus musculus
Method in brief: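 In CF1 male mice (ca. 24–34 g), compound was given ip in 0.5% methylcellulose. The current giving hind limb extension in 50% of mice was found by the up-and-down method, with 15–25 mice per group and a vehicle control group run with each experimental group. At least three doses were tested. The dose raising threshold current by 20% was taken from a plot of dose against % threshold increase.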

[20] = Time of peak anticonvulsant effect in CF1 MICE after ip administration.; assay type: functional, Mus musculus; method in brief: as §3
[21] = Antiepileptic activity in male CF1 mice 30 min after administration measured in neurological toxicity (Tox) test at a dose of 100 mg/kg (no. of animals treated /protected); activity value is 0/8; assay type: functional, Mus musculus
[22] = Antiepileptic activity in male CF1 mice 4 hr after administration measured in maximum electroshock seizure(MES) test at a dose of 100 mg/kg (no. of animals treated /protected); activity value is 0/3; assay type: functional, Mus musculus
[23] = Time of peak anticonvulsant effect in CF1 MICE after po administration.; assay type: functional, Mus musculus; method in brief: as §3
[24] = Antiepileptic activity in male CF1 mice 4 hr after administration measured in neurological toxicity (Tox) test at a dose of 100 mg/kg (no. of animals treated /protected); activity value is 0/4; assay type: functional, Mus musculus
[25] = Antiepileptic activity in male CF1 mice 4 hr after administration measured in subcutaneous pentylenetetrazole (scMet) test at a dose of 100 mg/kg; activity value is 0/1; assay type: functional, Mus musculus
[26] = Time of peak neurotoxic effect in CF1 MICE after ip administration.; assay type: ADME, organism-based; conditions: mouse, in vivo; method in brief: as §2
[27] = Dose protecting 50% of the mice from tonic hind limb extension at the time of peak convulsant effect after po administration.; assay type: functional; conditions: Mus musculus, Hindlimb; method in brief: as §1
[28] = Antiepileptic activity in male CF1 mice 30 min after administration measured in subcutaneous pentylenetetrazole (scMet) test at a dose of 100 mg/kg (no. of animals treated /protected) activity value is 0/1; assay type: functional, Mus musculus
[29] = Dose showing neurotoxicity in 50% of the at the time of peak neurotoxic effect in CF1 MICE after ip administration.; assay type: toxicity, organism-based; conditions: CF1, mouse, in vivo
Method in brief: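 CF1 male mice (ca. 24–34 g), dosed ip in 0.5% methylcellulose suspension. Neurotoxicity measured by the rotorod test at the time of peak neurotoxic effect. TD50 and confidence limits by the Litchfield-Wilcoxon method.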

[30] = Antiepileptic activity in male CF1 mice 30 min after administration measured in subcutaneous pentylenetetrazole (scMet) test at a dose of 100 mg/kg (no. of animals treated /protected); activity value is 0/1; assay type: functional, Mus musculus
[31] = Antiepileptic activity in male CF1 mice 4 hr after administration measured in subcutaneous pentylenetetrazole (scMet) test at a dose of 100 mg/kg (no. of animals treated /protected); activity value is 0/1; assay type: functional, Mus musculus
Rattus norvegicus = assay: Dose reducing the seizure severity in rat cornea 1 hr after peroral administration; assay type: functional; conditions: po
Method in brief: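 Same corneal-kindled Sprague-Dawley rat procedure with the drug given po. Vehicles: 0.5% methylcellulose, 0.9% NaCl or corn oil. Single shock at the time of peak effect, scored on the modified Racine scale. ED50 by Litchfield-Wilcoxon, taken as the dose that reduced seizure severity by 50%.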

Structure (SMILES) | Activity [2] | TPE [3] | Activity [4] | ED50 [5] [mg/kg] | TPE [7] | Activity [8] | Activity [9] | Activity [10] | Activity [11] | Dose [12] | Activity [14] | Activity [15] | Activity [17] | Activity [21] | Activity [22] | Activity [24] | also measured
COC(=O)C1C(O)=C/C(=N\Cc2ccccc2)CC1(C)C (configuration not stated) | 1 | 1 | 0 | 132 | 0.5 | 0 | 0 | 0 | 1 | >100 mg/kg |  |  |  |  |  |  | TD50 [1]: > 500 mg/kg; selectivity ratio [6]: 3.8
CC1CC(NCCc2ccccc2)=CC(=O)C1C(=O)NCCc1ccccc1 (configuration not stated) |  |  | 0 |  |  | 0 | 0 |  |  | >100 mg/kg | 1 | 0 |  |  |  |  | Activity [13]: 0
CC1(C)CC(O)=C/C(=N\Cc2ccccc2)C1 | 1 |  | 0 |  |  | 0 | 0 |  | 1 | >100 mg/kg | 1 |  | 1 | 0 | 0 | 0 | selectivity ratio [16]: 2.8; ED50 [18]: 53 mg/kg; Dose [19]: 20 mg/kg; TPE [20]: 0.5; TPE [23]: 0.5; Activity [25]: 0; TPE [26]: 0.25; ED50 [27]: 211 mg/kg; Activity [28]: 0; TD50 [29]: 148 mg/kg
COC(=O)C1C(=O)C=C(Nc2cc(OC)ccc2OC)CC1C (configuration not stated) |  |  | 0 |  |  | 0 | 0 | 0 | 1 | <=100 mg kg-1 |  | 0 | 1 | 0 | 0 | 0 | Activity [30]: 0; Activity [31]: 0
O=C1CN=C(c2ccccc2Cl)c2cc([N+](=O)[O-])ccc2N1 [CLONAZEPAM] |  |  |  |  |  |  |  |  |  |  |  |  |  |  |  |  | ED50 (Rattus norvegicus): 0.7 mg/kg
NC(=O)N1c2ccccc2C=Cc2ccccc21 [CARBAMAZEPINE] |  | 0.25 |  | 8.8 | 0.25 |  |  |  |  |  |  |  |  |  |  |  | 
